Molecules are shown by their SMILES. Converted amounts (≈) assume the structure as drawn.

The source of these data is ChEMBL document CHEMBL3351239, “Polyketide glycosides from Bionectria ochroleuca inhibit Candida albicans biofilm formation” (J Nat Prod, 2014).

Experiment [1] relates to Candida albicans. The experiment is described as follows: Growth inhibition of Candida albicans SC5314 assessed as reduction in reduction in metabolic activity incubated for 48 hrs by XTT assay. Type of experiment: organism-based. The following applies: SC5314, 48 h. The procedure, abridged: (§1)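 SC5314 grown overnight at 37 °C in BHI, washed in PBS and resuspended in RPMI-1640 with 0.17 M MOPS at pH 7.0. Cells at 2.5 × 10^3 cells/mL were exposed to serial dilutions from 20 mM DMSO stocks (final DMSO ≤1% v/v) for 48 h at 37 °C. Viability was read by XTT (0.1 mg/mL, 1 h, A492). MIC = lowest concentration giving ≥80% drop in metabolic activity, per CLSI M27-A3.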

Experiment [2] deals with Candida albicans. Description: Inhibition of biofilm formation of Candida albicans SC5314 incubated for 48 hrs by XTT assay. The experiment is classed as functional, organism-based. The following applies: SC5314, 48 h. The gist of the method: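 SC5314 pregrown in BHI overnight at 37 °C, washed, and seeded at 2.5 × 10^3 cells/mL in RPMI-1640/MOPS pH 7.0 with diluted compounds (DMSO ≤1% v/v final) for 48 h at 37 °C. Nonadherent cells were removed by two PBS washes and fresh medium added. Biofilm was quantified by XTT at A492. IC50 = concentration at 50% of maximal biofilm formation. Triplicate wells, three separate occasions.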
On the technique in general: Tetrazolium assays rely on reduction of a dye to a coloured formazan, in cell work by metabolically active cells.

Experiment [3] concerns Candida albicans. Description: Potentiation of amphotericin B-induced antimicrobial effect against Candida albicans SC5314 assessed as ratio of MIC for compound plus amphotericin B to MIC for compound alone incubated for 48 hrs by XTT assay. Type of experiment: functional. The procedure, abridged: (§2)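 Checkerboard assay: C. albicans seeded in 96-well format with test compound alone or combined with amphotericin B, in RPMI-1640 plus MOPS, for 48 h at 37 °C. Viability was read by XTT, with MIC = lowest concentration giving ≥80% metabolic reduction. FIC = MIC in combination / MIC alone for each agent; FICI = FICA + FICB.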

The subject of experiment [4] is Candida albicans. The experiment is described as follows: Potentiation of amphotericin B-induced antimicrobial effect against Candida albicans SC5314 assessed as ratio of MIC for compound plus amphotericin B to MIC for amphotericin B alone incubated for 48 hrs by XTT assay. Type of experiment: functional. The procedure, abridged: as §2
The test system of experiment [5] is Candida albicans. The experiment is described as follows: Antimicrobial activity against Candida albicans SC5314 incubated for 48 hrs by XTT assay. Type of experiment: functional. The following applies: SC5314, 48 h. The procedure, abridged: as §1
Experiment [6] deals with Candida albicans. Description: Potentiation of amphotericin B-induced antimicrobial effect against Candida albicans SC5314 incubated for 48 hrs by XTT assay. Type of experiment: functional. The procedure, abridged: as §2
For experiment [7], the system named is Candida albicans. Description: Antimicrobial activity against Candida albicans SC5314 in presence of amphotericin B incubated for 48 hrs by XTT assay. Type of experiment: functional. Particulars: SC5314, 48 h. The gist of the method: as §2

For orientation: IC50 means the point on the concentration scale where inhibition reaches its midpoint. For the compound `CCCCCC#CCC#CCC#CCC#CCCCC(=O)O`, the IC50 in the experiment with Candida albicans [1] is > 100 µM; in the experiment with Candida albicans [2], 3.4 µM.
What is called MIC80 is the lowest concentration that inhibits either 80% of growth or 80% of the strains tested, depending on the study. On to `CCC(C)CC(C)CC(C)C(O[C@@H]1O[C@H](CO)[C@@H](O)[C@H](O)[C@@H]1O)C(C)/C=C(\C)C(O)C(C)/C=C(\C)C(O)C(C)C(=O)O` (stereo partly specified), for which the Ratio is listed as <0.05 in the experiment with Candida albicans [3] and 0.25 with Candida albicans [4]. Besides, the IC50 in the experiment on Candida albicans [1] is > 100 µM; in the experiment with Candida albicans [2] it was 5 µM. The MIC80 against Candida albicans [5] was > 100 µM; in the experiment on Candida albicans [7] it was 5 µM. The “fractional inhibitory concentration index (FICI)” value in the experiment on Candida albicans [6] was <0.3.
Turning to `CC[C@H](C)C[C@H](C)C[C@H](C)[C@@H](O[C@@H]1O[C@H](CO)[C@@H](O)[C@H](O)[C@@H]1O)[C@@H](C)/C=C(\C)[C@@H](O)[C@@H](C)/C=C(\C)[C@@H](O)[C@@H](C)/C=C(\C)C(=O)OC[C@@H](O)[C@@H](O)[C@H](O)[C@H](O)CO`, the Ratio was <0.05 in the experiment with Candida albicans [3] and 0.25 in the experiment on Candida albicans [4]. Further, the half-maximal inhibitory concentration (IC50) was > 100 µM in the experiment on Candida albicans [1] and 1.1 µM with Candida albicans [2]. The figures for the MIC80 against Candida albicans [5] and in the experiment on Candida albicans [7] were > 100 µM and 5 µM, respectively. Also, the “fractional inhibitory concentration index (FICI)” value with Candida albicans [6] is on record as <0.3.
Consider `CC[C@H](C)C[C@H](C)C[C@H](C)[C@@H](O[C@@H]1O[C@H](COC(C)=O)[C@@H](O)[C@H](O)[C@@H]1O)[C@@H](C)/C=C(\C)[C@@H](O)[C@@H](C)/C=C(\C)[C@@H](O)[C@@H](C)/C=C(\C)[C@@H](O)[C@@H](C)C(=O)OC[C@@H](O)[C@@H](O)[C@H](O)[C@H](O)CO`, for which the Ratio in the experiment with Candida albicans [3] is 0.03; with Candida albicans [4] it was 0.25. Moreover, the results for the IC50 with Candida albicans [1] and with Candida albicans [2] were 24.1 µM and 1.5 µM, respectively. In addition, the MIC80 against Candida albicans [5] came out at 50 µM (≈ 45.4 µg/mL); with Candida albicans [7], 1.25 µM. Moreover, in the experiment with Candida albicans [6], the “fractional inhibitory concentration index (FICI)” value amounted to 0.28.
Turning to `CC[C@H](C)C[C@H](C)C[C@H](C)[C@@H](O[C@@H]1O[C@H](COC(C)=O)[C@@H](O)[C@H](O)[C@@H]1O)[C@@H](C)/C=C(\C)[C@@H](O)[C@@H](C)/C=C(\C)[C@@H](O)[C@@H](C)/C=C(\C)C(=O)OC[C@@H](O)[C@@H](O)[C@H](O)CO`, the results for the Ratio in the experiment on Candida albicans [3] and in the experiment with Candida albicans [4] were 0.03 and 0.25, respectively. The IC50 in the experiment with Candida albicans [1] stood at 41 µM; in the experiment on Candida albicans [2], 1.2 µM. The MIC80 in the experiment on Candida albicans [5] turned out to be 50 µM (≈ 41 µg/mL); in the experiment on Candida albicans [7] it was 1.25 µM. For the same compound, in the experiment on Candida albicans [6], the “fractional inhibitory concentration index (FICI)” value is 0.28.
As for `CC[C@H](C)C[C@H](C)C[C@H](C)[C@@H](O[C@@H]1O[C@H](COC(C)=O)[C@@H](O)[C@H](O)[C@@H]1O)[C@@H](C)/C=C(\C)[C@@H](O)[C@@H](C)/C=C(\C)[C@@H](O)[C@@H](C)/C=C(\C)C(=O)OC[C@@H](O)[C@@H](O)[C@H](O)[C@H](O)CO`, the figures for the Ratio in the experiment on Candida albicans [3] and in the experiment with Candida albicans [4] were 0.03 and 0.25, respectively. Also, the IC50 was found to be 36.3 µM in the experiment on Candida albicans [1] and 1.5 µM in the experiment with Candida albicans [2]. For the same compound, the MIC80 in the experiment with Candida albicans [5] turned out to be 50 µM (≈ 42.5 µg/mL); with Candida albicans [7], 1.25 µM. In addition, the “fractional inhibitory concentration index (FICI)” value with Candida albicans [6] is reported as 0.28.
With `CC[C@H](C)C[C@H](C)C[C@H](C)[C@@H](O[C@@H]1O[C@H](CO)[C@@H](O)[C@H](O)[C@@H]1O)[C@@H](C)/C=C(\C)[C@@H](O)[C@@H](C)/C=C(\C)[C@@H](O)[C@@H](C)/C=C(\C)[C@@H](O)[C@@H](C)C(=O)O`, the figures for the Ratio with Candida albicans [3] and with Candida albicans [4] were <0.05 and 0.25, respectively. Moreover, the values for the IC50 in the experiment on Candida albicans [1] and in the experiment on Candida albicans [2] were > 100 µM and 2.4 µM, respectively. Besides, the MIC80 in the experiment with Candida albicans [5] is > 100 µM; in the experiment on Candida albicans [7], 5 µM. Further, the “fractional inhibitory concentration index (FICI)” value in the experiment on Candida albicans [6] is recorded as <0.3.
For the compound `CC[C@H](C)C[C@H](C)C[C@H](C)[C@@H](O[C@@H]1O[C@H](CO)[C@@H](O)[C@H](O)[C@@H]1O)[C@@H](C)/C=C(\C)[C@@H](O)[C@@H](C)/C=C(\C)[C@@H](O)[C@@H](C)/C=C(\C)C(=O)OC[C@@H](O)[C@@H](O)[C@H](O)CO`, the Ratio is recorded as <0.01 in the experiment with Candida albicans [3] and 0.25 in the experiment with Candida albicans [4]. For the same compound, the IC50 is > 100 µM in the experiment with Candida albicans [1] and 1.5 µM with Candida albicans [2]. Besides, the MIC80 against Candida albicans [5] was > 100 µM; in the experiment with Candida albicans [7], 1.25 µM. Also, the “fractional inhibitory concentration index (FICI)” value in the experiment on Candida albicans [6] is on record as <0.26.
